Compound activity from PubChem BioAssay.
Most compounds without a hit are left out; they make up all but 2% or so of the library.
PAD4 FP inh = blocks human protein arginine deiminase 4; recombinant PAD4, RCA probe fluorescence polarization; 330,000 compounds, 0.41% hits; inhibition, % at 6.36 µM;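 active = percent inhibition above a cutoff equal to the mean of all tested compounds plus 3 SD, cut at about 15% in these data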;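 also: 0% = PAD4 with RCA probe and DMSO and 100% = probe without PAD4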
PP5 primary = inhibitors of human protein phosphatase 5 (PP5). purified PP5c, OMFP substrate fluorescence. 320,000 compounds, 0.18% hits. inhibition, % at 6.7 µM. AID 1987;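 active = inhibition above the campaign's mean inhibition across all tested compounds plus 3 SD, cut at about 9.5% in these data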;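 also: 0% = DMSO only and 100% = 100 µM cantharidin control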
UCH37 inh = inhibitors of human deubiquitinating enzyme UCH37; Q9Y5K5; purified proteasome/UCH37, Ub-AMC cleavage fluorescence; inhibition, % (concentration not given with the values); 330,000 compounds, 0.33% hits;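 active = mean inhibition over replicate wells above about 20%, limit read from the data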;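 also: 0% = compound-free wells with enzyme and 100% = wells lacking proteasome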
Target sequence (Q9Y5K5 whole entry, looked up): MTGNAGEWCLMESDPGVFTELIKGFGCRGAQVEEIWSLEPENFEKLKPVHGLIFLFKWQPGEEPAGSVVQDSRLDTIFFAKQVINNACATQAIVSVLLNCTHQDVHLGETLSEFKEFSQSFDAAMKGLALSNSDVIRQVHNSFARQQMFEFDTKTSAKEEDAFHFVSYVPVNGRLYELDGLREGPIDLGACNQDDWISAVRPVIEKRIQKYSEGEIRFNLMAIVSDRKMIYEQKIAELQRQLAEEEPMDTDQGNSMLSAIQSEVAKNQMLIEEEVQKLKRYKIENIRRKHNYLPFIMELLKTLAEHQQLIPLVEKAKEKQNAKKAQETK
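Schedule: 30 min plus 25 min, room temperature / Material: human UCH37 within purified proteasomes / Technique: AMC fluorescence intensity at 355/460 nm / Buffer or medium: pH 7.4 Tris-HCl (50 mM) with ovalbumin, ATP-MgCl2, DTT / Controls: wells without proteasome as full block, compound-free enzyme plus substrate as uninhibited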
Fh CTSL1 inh = cathepsin L1 inhibition, PFM18AAP counter-screen; 300,000 compounds, 0.49% hits; recombinant F. hepatica cathepsin L1, Z-Leu-Arg-MCA fluorescence; AID 1906; inhibition, % at 5.96 µM;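 active = inhibition above the mean of all tested compounds plus 3 SD, set per screening campaign, cut at about 17% in these data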;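 also: 0% = plate median of test compound wells and 100% = 1 µM Z-Phe-Ala-diazomethylketone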
GSTO1 counter = blocks human GSTO1 in RBBP9 counter-screen; recombinant GSTO1, activity-based probe fluorescence polarization; inhibition, % at 5.96 µM; 300,000 compounds, 1.1% hits;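 active = inhibition above the campaign mean inhibition plus 3 SD, cut at about 35% in these data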;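 also: 0% = GSTO1-1 with DMSO and 100% = wells lacking GSTO1-1 enzyme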
Target sequence (P78417 whole entry, looked up): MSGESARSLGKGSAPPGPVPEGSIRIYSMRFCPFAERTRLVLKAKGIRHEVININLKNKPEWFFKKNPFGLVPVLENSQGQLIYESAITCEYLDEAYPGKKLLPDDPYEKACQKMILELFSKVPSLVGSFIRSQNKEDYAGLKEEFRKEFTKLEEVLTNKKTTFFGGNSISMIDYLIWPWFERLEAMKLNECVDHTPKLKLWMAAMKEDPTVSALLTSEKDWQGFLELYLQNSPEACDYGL
Apaf1 inhib = human Apaf-1 inhibition; O14727; reconstituted apoptosome caspase-3 activity, DEVD-Rh110 fluorescence; inhibition, % at 20 µM; 330,000 compounds, 0.71% hits; active = inhibition of at least 40% at 20 µM;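 also: plate controls were DMSO wells for no effect and DEVD-CHO caspase inhibitor wells for full effect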
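Assay system: Apoptosome proteins | Medium: pH 7.5 Hepes buffer with CHAPS, BSA, DTT | Also added: Cytochrome c and DEVD-Rh110 substrate | Times: 30 min plus 50 min, RT | Detection: Rhodamine 110 fluorescence at Ex 480/Em 540 nm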
GSTO1 inh conf = GSTO1 (human) inhibition, confirmation. shares compounds with GSTO1 counter. recombinant GSTO1, probe fluorescence polarization. inhibition, % at 5.96 µM. 2,400 compounds, 54% hits. AID 2176;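 active = inhibition above the primary screen's cutoff, its mean inhibition plus 3 SD, cut at about 35% in these data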;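 also: loss of polarization as inhibitors block binding of rhodamine sulfonate ester activity probe; 0% = GSTO1 with DMSO and 100% = wells lacking GSTO1 enzyme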
PP5 inh confirm = confirmation of human PP5 phosphatase inhibitors | shares compounds with PP5 primary | Purified PP5, fluorogenic phosphatase substrate, fluorescence | inhibition, % at 6.7 µM | 460 compounds, 22% hits | AID 2331; in the data active = inhibition above about 9.5%
PP1 counter 3x = PP1 phosphatase inhibition, counter-screen for PP5 inhibitors. PP1 enzyme, fluorescent phosphatase substrate. shares compounds with PP5 primary. 460 compounds, 4% hits. AID 2355. inhibition, % at 6.7 µM; in the data active = inhibition above about 16%
PAD4 confirm = confirmation of human PAD4 inhibitors | shares compounds with PAD4 FP inh | recombinant PAD4, RCA probe fluorescence polarization | inhibition, % at 6.36 µM | 1,200 compounds, 28% hits | AID 488796;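 active = mean inhibition across replicates above the hit cutoff set by the earlier primary screen, cut at about 15% in these data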;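 also: inhibitors block active-site labeling by the probe so polarization falls; 0% = PAD4 with probe and DMSO and 100% = probe without PAD4 enzyme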
Apaf-1 inh conf2 = Apaf-1 inhibition, single-dose confirmed; shares compounds with Apaf1 inhib; reconstituted apoptosome, caspase-3 DEVD-Rh110 fluorescence; inhibition, % at 20 µM; 1,800 compounds, 25% hits;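 active = mean inhibition of at least 40% at 20 µM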;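 also: plate controls were DMSO wells for no effect and DEVD-CHO caspase inhibitor control wells for full effect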
Rh110 quench = Rh110 signal interference in Apaf-1 inhibitor counter-screen | 1,800 tested, under 10 active | AID 504615 | shares compounds with Apaf1 inhib | activation (fluorescence interference), % at 20 µM | Rh110 fluorescence interference, quenched caspase reaction;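 active = signal rise of 40% or more at 20 µM, treated as a fluorescence artifact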
Fluor interf inh = Apaf-1 inhibitor counter-screen fluorescence artifact; shares compounds with Apaf1 inhib; fluorescence interference counterscreen, Apaf-1 assay format; IC50, µM; 460 tested, under 10 active; AID 588538; call rule not given here
* = called active by the depositor.

What do the screens show for `COc1ccc(/C=C2/C(=O)N(c3ccccc3)N=C2C)cc1`?
PAD4 FP inh: 57.5*; PP5 primary: -2.0; UCH37 inh: 5.1; Fh CTSL1 inh: -2.1; GSTO1 counter: 47.0*; Apaf1 inhib: 96.2*; GSTO1 inh conf: 11.5; PAD4 confirm: 2.7; Apaf-1 inh conf2: 16.1; Rh110 quench: -2.0

Results for C[n+]1cccc2c(Br)ccc([O-])c21 ?
PAD4 FP inh: 6.2; PP5 primary: 7.5; UCH37 inh: 5.0; Fh CTSL1 inh: 1.2; GSTO1 counter: 41.1*; Apaf1 inhib: 98.2*; GSTO1 inh conf: 13.7; Apaf-1 inh conf2: 63.9*; Rh110 quench: 6.6; Fluor interf inh: >100

How did COCc1c(C(=O)NN=Cc2ccc(C)o2)nnn1-c1nonc1N do in these assays?
UCH37 inh: 13.0

Results for CCOc1cccc(CNc2ccc(O)cc2)c1OCc1ccccc1Cl ?
PAD4 FP inh: 0.9; PP5 primary: 7.8; UCH37 inh: 3.7; Fh CTSL1 inh: -4.1; GSTO1 counter: 77.1*; Apaf1 inhib: 96.7*; GSTO1 inh conf: 4.6; Apaf-1 inh conf2: 25.9; Rh110 quench: 7.6

What do the screens show for `O=C(NC(C(=O)NN=Cc1cccnc1)c1n[nH]c(=O)c2ccccc12)c1ccccc1` (configuration not stated)?
UCH37 inh: 3.7

Results for O=C(c1ccccc1)c1coc2c1C(=O)c1ccccc1C2=O ?
PAD4 FP inh: -9.9; PP5 primary: 0.6; UCH37 inh: 15.1; Fh CTSL1 inh: 20.4*; GSTO1 counter: 59.9*; Apaf1 inhib: 63.6*; GSTO1 inh conf: 38.8*; Apaf-1 inh conf2: 69.5*; Rh110 quench: 6.5; Fluor interf inh: >100

What do the screens show for `CN(C)c1ccc(NC(=O)Oc2ccccc2)cc1`?
PAD4 FP inh: 17.4*; PP5 primary: 1.3; UCH37 inh: -0.8; Fh CTSL1 inh: 5.2; GSTO1 counter: 39.5*; Apaf1 inhib: 48.3*; GSTO1 inh conf: 6.5; PAD4 confirm: -1.7; Apaf-1 inh conf2: 11.1; Rh110 quench: 2.7

What do the screens show for `CC(=NNC(=O)c1nnn(-c2nonc2N)c1CN(C)c1ccccc1)c1ccccn1`?
UCH37 inh: 6.3

Results for O=C1C(Cl)=C(NCCN2CCOCC2)C(=O)c2ccccc21 ?
PAD4 FP inh: -14.7; PP5 primary: 0.1; UCH37 inh: 17.2; Fh CTSL1 inh: 11.9; GSTO1 counter: 41.5*; Apaf1 inhib: 46.4*; GSTO1 inh conf: 6.1; Apaf-1 inh conf2: 46.6*; Rh110 quench: 1.9; Fluor interf inh: >100

Results for O=C(NCCO)c1ccc2nc(-c3ccco3)c(-c3ccco3)nc2c1 ?
PAD4 FP inh: 30.5*; PP5 primary: 0.4; UCH37 inh: -38.8; Fh CTSL1 inh: 9.4; GSTO1 counter: 75.4*; Apaf1 inhib: 77.6*; GSTO1 inh conf: 56.6*; PAD4 confirm: -5.5; Apaf-1 inh conf2: 23.0; Rh110 quench: 1.0

What do the screens show for `Nc1nnc(-c2ccco2)s1`?
PAD4 FP inh: 0.4; PP5 primary: 3.2; UCH37 inh: 0.6; Fh CTSL1 inh: 1.8; GSTO1 counter: -8.5; Apaf1 inhib: -8.4

How did CC1=NN(c2ccccc2)C(=O)/C1=C/c1cccc(C)c1 do in these assays?
PAD4 FP inh: 55.6*; PP5 primary: 3.9; Fh CTSL1 inh: -5.3; GSTO1 counter: 59.2*; Apaf1 inhib: 96.1*; GSTO1 inh conf: 12.3; PAD4 confirm: 1.0; Apaf-1 inh conf2: 22.9; Rh110 quench: -0.8

How did N#Cc1sc2nc(-c3ccccc3)cc(-c3ccco3)c2c1N do in these assays?
PAD4 FP inh: 46.1*; PP5 primary: 1.6; UCH37 inh: 8.8; Fh CTSL1 inh: 3.0; GSTO1 counter: 65.8*; Apaf1 inhib: 89.6*; GSTO1 inh conf: 78.1*; PAD4 confirm: 115.6*; Apaf-1 inh conf2: 13.9; Rh110 quench: -3.8

Results for C[C@H](CO)N1C[C@H](C)[C@@H](CN(C)Cc2ccccc2)Oc2c(NC(=O)Cc3ccccc3)cccc2C1=O ?
PAD4 FP inh: 0.5; UCH37 inh: 4.7; Apaf1 inhib: 22.2

Results for CCCCn1c2nc3ccccc3nc2c2c(=N)oc(C)nc21 ?
UCH37 inh: -174.6

How did COC(=O)/C(=C/Nc1ccc(O)cc1)[N+](=O)[O-] do in these assays?
PAD4 FP inh: 68.1*; PP5 primary: 2.8; UCH37 inh: 6.8; Fh CTSL1 inh: 2.4; GSTO1 counter: 75.4*; Apaf1 inhib: 91.2*; GSTO1 inh conf: 6.5; PAD4 confirm: 1.6; Apaf-1 inh conf2: 15.8; Rh110 quench: 11.7

How did CN1C(=O)N(C)C2(c3ccccc3)Nn3c(sc(=Cc4ccccc4)c3=O)=NC12c1ccccc1 (configuration not stated) do in these assays?
UCH37 inh: 1.1

What do the screens show for `CC(C)C[C@H](NC(=O)N1CC(=O)Nc2ccccc21)C(=O)N[C@H](C(=O)O)c1ccccc1`?
PAD4 FP inh: -0.8; PP5 primary: 2.3; UCH37 inh: 2.2; Fh CTSL1 inh: -0.3; GSTO1 counter: -0.5

Results for CCOC(=O)C1CCN(C2=C(NS(=O)(=O)c3ccc(Br)cc3)C(=O)c3ccccc3C2=O)CC1 ?
PAD4 FP inh: -5.1; PP5 primary: 4.3; UCH37 inh: 23.1*; Fh CTSL1 inh: 4.2; GSTO1 counter: 44.6*; Apaf1 inhib: 68.0*; GSTO1 inh conf: 13.6; Apaf-1 inh conf2: 33.1; Rh110 quench: -2.0

How did CCN(CC)c1ccc(N=Cc2c(C)[nH]c3ccccc23)cc1 do in these assays?
PAD4 FP inh: 25.2*; PP5 primary: 2.4; UCH37 inh: 5.8; Fh CTSL1 inh: -0.3; GSTO1 counter: 56.2*; Apaf1 inhib: 35.4; GSTO1 inh conf: 4.8; PAD4 confirm: 3.3

How did Cc1ccc(C2C(C#N)=C(N)Oc3n[nH]c(-c4cccs4)c32)cc1 (configuration not stated) do in these assays?
PAD4 FP inh: 40.9*; PP5 primary: 2.3; UCH37 inh: 5.9; Fh CTSL1 inh: 0.0; GSTO1 counter: 39.8*; Apaf1 inhib: 26.5; GSTO1 inh conf: 8.0; PAD4 confirm: -11.9

Results for O=C(O)CCNc1cc(N2CCN(C(=O)c3ccco3)CC2)c2noc3c2c1C(=O)c1ccccc1-3 ?
PAD4 FP inh: 20.7*; PP5 primary: 6.8; Fh CTSL1 inh: 22.3*; GSTO1 counter: 63.3*; Apaf1 inhib: 81.3*; GSTO1 inh conf: 74.8*; PAD4 confirm: -46.2; Apaf-1 inh conf2: 73.0*; Rh110 quench: 1.5; Fluor interf inh: 13.2*
